Here are results for 97 compounds from ChEMBL document CHEMBL4513216, “Probing the Open Global Health Chemical Diversity Library for Multistage-Active Starting Points for Next-Generation Antimalarials” (ACS Infect Dis, 2020).

A short description of this data set: Toxicity liver stage against HepG2, at 10uM. It counts as cell-based. Set-up: test concentration 10 uM, cell line HepG2-A16-CD81EGFP. The note with it: human, HepG2-A16-CD81EGFP cells; read-out: INHIBITION
In outline: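 Uninfected HepG2-A16-CD81EGFP cells, 3 × 10^3 per well, 1536-well, plated on prespotted compound at 10 μM final, parasite-free screening media added to match infected plates; puromycin 10 μM positive, DMSO 0.5% negative; run in parallel with 48 h PbLuc assay at 37 °C, 5% CO2; viability by CellTiter-Glo luminescence, normalized to controls.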

Regarding `CN1CCN2CCN(Cc3ccccc3Cn3cccn3)CC2C1` (configuration not stated), the cytotoxicity at 10 µM was -133%.

As for `CCOCCNS(=O)(=O)c1ccc2c3c1CCCN3C(=O)CO2`, the cytotoxicity at 10 µM came to 7.9%.

On to `Cc1cnc(CN2C[C@H]3CC(Oc4ccccc4)C[C@H]3C2)cn1` (some centres not stated), for which the cytotoxicity at 10 µM was -24.3%.

With `COc1ccc(CN2C[C@@H]3COC[C@H](N4CCN(C)CC4)[C@@H]3C2)cc1`, the cytotoxicity at 10 µM was -85.6%.

On to `COCCCNC(=O)CN(C)C(=O)c1ccc(-n2cccc2)cc1O`, for which the cytotoxicity at 10 µM was -13.5%.

Turning to `O=C(c1ccsc1)N1CCc2nnc(COc3cncnc3)n2CC1`, the cytotoxicity at 10 µM was 1.72%.

On to `Cc1nn(C)c(C)c1CN(C)C(=O)c1cc(NC(=O)C2CC2)n(C)n1`, for which the cytotoxicity at 10 µM was 3.38%.

Take `Cc1ccc(C(=O)N2CCCC(C(=O)N3CCCCC3)C2)c(O)c1` (configuration not stated): the cytotoxicity at 10 µM was -7.52%.

For the compound `CN1CCCN(C(=O)c2cc3c(s2)CCN3C(=O)C2CC2)CC1`, the cytotoxicity at 10 µM is 6.74%.

With `O=C(NCc1ccccn1)Nc1cc(C(F)(F)F)c[nH]c1=O`, the cytotoxicity at 10 µM was -2.87%.

In the case of `O=C(NCc1cccnc1)N1CCSCC1CCO` (configuration not stated), the cytotoxicity at 10 µM was -1.46%.

On to `CC(C)c1cc(C(=O)N2CCN(c3cccc(C(=O)O)c3)CC2)n(C)n1`, for which the cytotoxicity at 10 µM was -2.95%.

On to `COC(=O)c1cc(NS(=O)(=O)c2cn(C)cn2)c(F)cc1F`, for which the cytotoxicity at 10 µM was found to be 14.8%.

On to `Cc1ccc(C(C(=O)N2CCN(C(=O)c3ccc[nH]3)CC2)N(C)C)cc1` (configuration not stated), for which the cytotoxicity at 10 µM was -10.7%.

For the compound `CS(=O)(=O)CC1(CNc2cc(C#N)c3cc(Cl)ccc3n2)CC1`, the cytotoxicity at 10 µM is -4.06%.

Consider `c1ccc(CN2CCC3(COCc4cnc(NCC5CC5)nc43)C2)cc1` (configuration not stated), for which the cytotoxicity at 10 µM came out at 12.5%.

Turning to `O=C(CCc1nc(C2CC2)no1)c1ccc(F)c(F)c1`, the cytotoxicity at 10 µM stood at 0.923%.

Regarding `Cc1noc(C)c1CNC(=O)NCCOc1ccc(F)cc1F`, the cytotoxicity at 10 µM turned out to be 0.409%.

For `CN1CC(c2cc(O)nc(NCc3ccccc3Cl)n2)CC1=O` (configuration not stated), the cytotoxicity at 10 µM is -20.2%.

Regarding `Cn1ccnc1C(=O)N1CCC2(CCN2c2ncccn2)C1` (configuration not stated), the cytotoxicity at 10 µM was -0.736%.

For the compound `COc1ccc2c(c1)CC(NCc1cccc(CO)c1)CC2` (configuration not stated), the cytotoxicity at 10 µM is -51.8%.

Take `CCc1nc(C2CCCN2CCc2cccs2)no1` (configuration not stated): the cytotoxicity at 10 µM is -108%.

Consider `COc1cc(N2CCC3(CC2)CN(S(C)(=O)=O)c2ccccc23)ncn1`, for which the cytotoxicity at 10 µM was 12.8%.

Take `CCCNC(=O)Cn1c(-n2nc(C)cc2C)nc(CCC)cc1=O`: the cytotoxicity at 10 µM was determined as 8.94%.

With `O=C(NCCN1CCNC1=O)c1cc(-c2ccc(O)cc2)n[nH]1`, the cytotoxicity at 10 µM is 6.27%.

As to `COCCC(=O)N1CC[C@@H](N2CCN(C)CC2)[C@@H]1Cc1ccccc1`, the cytotoxicity at 10 µM stood at 7.7%.

As to `CCOCC(=O)N1CCC(CSCc2ccco2)CC1`, the cytotoxicity at 10 µM was -7.36%.

With `O=C(C1CCS(=O)(=O)C1)N1CCC(=Cc2cccc(F)c2)CC1` (configuration not stated), the cytotoxicity at 10 µM turned out to be 10.6%.

`Cc1ncccc1Oc1ncnc(N2CCC3(CCCO3)CC2)c1C`: the cytotoxicity at 10 µM was -6.89%.

Take `O=C(NCCCn1cncn1)c1ccc(-c2ccco2)[nH]c1=O`: the cytotoxicity at 10 µM came out at 2.87%.

As to `CNC(=O)CN1CCOCC12CCN(Cc1ccncc1)CC2`, the cytotoxicity at 10 µM is 3.07%.

As to `CNC(=O)CS(=O)(=O)C1CCN(S(=O)(=O)c2c(F)cccc2F)CC1`, the cytotoxicity at 10 µM was -22%.

In the case of `Cc1ccc(CN2CC[C@H]3O[C@@H](C(=O)N4CCCO4)CC[C@H]32)s1`, the cytotoxicity at 10 µM is -3.29%.

Turning to `CCOC(=O)[C@H]1[C@@H](O)C(=O)N(C)C12CCN(C(=O)CC(C)(C)C)CC2`, the cytotoxicity at 10 µM is -4.1%.

`COc1cc(C)ccc1OCCC(=O)N1CCC(C(N)=O)C1` (configuration not stated): the cytotoxicity at 10 µM amounted to 6.31%.

For `CN(C)S(=O)(=O)N1CCN(CC2CCOc3ccccc3C2)CC1` (configuration not stated), the cytotoxicity at 10 µM was -0.529%.

With `COC(=O)c1ccc(S(=O)(=O)NCc2cccnc2N(C)C)cc1`, the cytotoxicity at 10 µM worked out at 9.3%.

Regarding `CCN1CCN(S(=O)(=O)c2cc(Cl)c(Cl)cc2C)CC1`, the cytotoxicity at 10 µM was determined as 2.28%.

Consider `CCc1noc(C2CCCCN2C(=O)c2ccccc2)n1` (configuration not stated), for which the cytotoxicity at 10 µM is -2.38%.

Regarding `COc1ncccc1C(=O)Nc1cccc(C[S+](C)[O-])c1C` (configuration not stated), the cytotoxicity at 10 µM stood at 2.28%.

For the compound `CCN(CC(=O)NC1(C)CCS(=O)(=O)C1)Cc1ccc(OC)c(F)c1` (configuration not stated), the cytotoxicity at 10 µM was -9.44%.

For the compound `O=C(N1CCOCC1)[C@@]12CCO[C@@H]1CCN(Cc1ccncc1)C2`, the cytotoxicity at 10 µM was -1.2%.

Take `CC1c2ncc(Cn3cccn3)n2CCN1Cc1ccc(F)cc1` (configuration not stated): the cytotoxicity at 10 µM was -107%.

With `CC(C)CN1CCc2[nH]cnc2C12CCN(C(=O)c1ccc[nH]1)CC2`, the cytotoxicity at 10 µM worked out at 14.7%.

Turning to `CSCCC(NC(=O)c1ccc2ccccc2n1)C(=O)O` (configuration not stated), the cytotoxicity at 10 µM was -3.09%.

Turning to `CCn1c(Cn2cncn2)nnc1C1CCN(C2CCNCC2)CC1`, the cytotoxicity at 10 µM was -0.0807%.

Regarding `CCOCc1cnc2n1CCN(C(=O)Cc1ccccn1)C2C` (configuration not stated), the cytotoxicity at 10 µM was 8.04%.

For the compound `CCc1ncc(C(=O)N(CCOC)Cc2ccccc2F)cn1`, the cytotoxicity at 10 µM is 0.728%.

For the compound `O=C(CCC1CC1)N1CCC(n2cc(C3(O)CCCC3)nn2)CC1`, the cytotoxicity at 10 µM stood at 9.4%.

Turning to `c1ccc(Cn2ccnc2CN2CCOC(Cn3cccn3)C2)cc1` (configuration not stated), the cytotoxicity at 10 µM is -3.78%.

For `CCN1CCN(c2ccc(F)cc2C(C)NCc2noc(C)n2)CC1` (configuration not stated), the cytotoxicity at 10 µM was 1.8%.

Regarding `CS(=O)(=O)N1CCC2(CC1)CN(CCn1cccn1)C(=O)CO2`, the cytotoxicity at 10 µM is -2.79%.

For `Cc1nnc(CN(C)C2CCN(Cc3nnc(C4CCC4)o3)C2)n1C` (configuration not stated), the cytotoxicity at 10 µM was -8.15%.

As for `N#Cc1ccc(NCc2cc3n(n2)CCCN(C(=O)C2CCC2)C3)nc1`, the cytotoxicity at 10 µM is -127%.

`O=C1CC2(CCCC2)CC(=O)N1Cc1ncccn1`: the cytotoxicity at 10 µM was found to be 1.27%.

On to `COc1ccc(CNC(=O)NCc2c(C)cc(C)[nH]c2=O)cc1`, for which the cytotoxicity at 10 µM is -3.22%.

For the compound `COCCN(Cc1coc(-c2cccc(Cl)c2)n1)C1CC1`, the cytotoxicity at 10 µM came to 3.92%.

In the case of `O=S(=O)(Nc1ccon1)c1cc(Cl)cc2c1OCC2`, the cytotoxicity at 10 µM turned out to be 5.81%.

As to `COCCC1(CNC(=O)NCC2CCCN(C)C2)CCC1` (configuration not stated), the cytotoxicity at 10 µM is -1.11%.

Take `Cc1ccc2oc(C(=O)N3CCc4nnc(N(C)C)cc4C3)cc2n1`: the cytotoxicity at 10 µM was -3.25%.

Take `Cn1cc(-c2nc(C(=O)N3CCCC3c3cnn(C)c3)cs2)cn1` (configuration not stated): the cytotoxicity at 10 µM stood at 1.85%.

As to `Cc1nnc(Nc2cccc(C3CCN(CCO)CC3)n2)s1`, the cytotoxicity at 10 µM was 2.37%.

In the case of `CCN(Cc1nc(C)no1)C(=O)C1CC(=O)N(Cc2ccccn2)C1` (configuration not stated), the cytotoxicity at 10 µM came out at 4.78%.

For `CN1C(=O)C(c2ccccc2)CC12CCN(CCN1CCCC1=O)CC2` (configuration not stated), the cytotoxicity at 10 µM is -14.6%.

Consider `COc1ccc(OC)c(C(=O)N2CCC(Nc3cccnc3)CC2)c1`, for which the cytotoxicity at 10 µM is -138%.

For the compound `CN1CCC(CNC(=O)c2ccc(O)nc2)c2ccccc21` (configuration not stated), the cytotoxicity at 10 µM amounted to 13.9%.

Regarding `Cc1cc(C2CCCN(C(=O)COc3ccccc3F)C2)n[nH]1` (configuration not stated), the cytotoxicity at 10 µM worked out at 7.45%.

Turning to `Cn1cccc1C(=O)N1CCCn2nc(CCC(=O)NC3CC3)cc2C1`, the cytotoxicity at 10 µM was 5.45%.

As for `O=S(=O)(C1CC1)N1CCO[C@H]2[C@H](OCC3CCCC3)CC[C@@H]21`, the cytotoxicity at 10 µM was -5.58%.

On to `N#CC1(NC(=O)c2cc(Cl)c3c(c2)OCCCO3)CCC1`, for which the cytotoxicity at 10 µM is -8.42%.

`Cc1cc(N2CCCC(N(C)C)C2)n2nc(C)cc2n1` (configuration not stated): the cytotoxicity at 10 µM was -53.5%.

As to `CCCc1n[nH]c(C2CN(CCNS(C)(=O)=O)CCO2)n1` (configuration not stated), the cytotoxicity at 10 µM is -0.975%.

As to `COc1ccc(C(C)NCc2cccs2)cc1Cn1cccn1` (configuration not stated), the cytotoxicity at 10 µM amounted to 10.2%.

`CS(=O)(=O)c1ccc(NCc2ccccc2)cn1`: the cytotoxicity at 10 µM stood at 13.2%.

Regarding `Cc1nc(NC2CCN(C(=O)C3CC3)CC2)c2cnn(C)c2n1`, the cytotoxicity at 10 µM is -2.13%.

In the case of `Cn1c2ncccc2c(=O)n1CC(=O)Nc1ccc(F)c(F)c1`, the cytotoxicity at 10 µM was found to be 16.5%.

Consider `CC(C)NC(=O)N1CCOC2(CNC2)C1`, for which the cytotoxicity at 10 µM was -0.479%.

On to `O=S(=O)(CCCN1CCCCC1Cn1cncn1)c1ccccc1` (configuration not stated), for which the cytotoxicity at 10 µM was -7.42%.

Turning to `Cc1csc(CCNC(=O)N2CCC(NC(=O)OC(C)(C)C)CC2)n1`, the cytotoxicity at 10 µM worked out at 1.23%.

For `CCn1c(CN(C)C)nnc1C1CCN(Cc2cnc(C)nc2)CC1`, the cytotoxicity at 10 µM came to 4.6%.

On to `Cc1ncc(CNC(=O)NCC(C)Oc2ccccc2F)s1` (configuration not stated), for which the cytotoxicity at 10 µM is -7.16%.

Turning to `Cc1cc(NC(=O)N2CCN(C)CC2C)n(CCC#N)n1` (configuration not stated), the cytotoxicity at 10 µM stood at 2.35%.

In the case of `Cc1cc(C(=O)N2CCCN(Cc3cnn(C)c3)CC2)no1`, the cytotoxicity at 10 µM is -2.92%.

For `COc1cc(C2c3c(n[nH]c3C)N=C3COC(=O)C32)cc2c1OCO2` (configuration not stated), the cytotoxicity at 10 µM amounted to 87.7%.

Turning to `CNC(=O)NC(=O)CCN1CCOC(c2ccc(Br)cc2)C1` (configuration not stated), the cytotoxicity at 10 µM is -2.42%.

`Cc1noc(COCC(=O)N2CCCCC2c2nccs2)n1` (configuration not stated): the cytotoxicity at 10 µM amounted to 6.9%.

On to `CC(=O)NC1CCN(C(=O)Nc2ccc(SC(F)F)cc2)CC1`, for which the cytotoxicity at 10 µM was -6.91%.

Take `CCN1CCN(S(=O)(=O)c2cc(C)c(Cl)cc2C)CC1`: the cytotoxicity at 10 µM is -3.89%.

Regarding `CCn1cnnc1CNS(=O)(=O)N1CCCC1c1ccco1` (configuration not stated), the cytotoxicity at 10 µM was -141%.

For `Nc1cc(-c2cccc3c2CCNC3)ncn1`, the cytotoxicity at 10 µM was -8.27%.

Take `OCC1(O)CCN(c2ccnc3c(C(F)(F)F)cccc23)CC1`: the cytotoxicity at 10 µM was -14.8%.

On to `Cc1nc(CN2CCCC2Cn2ccnc2C(C)C)nc2ccccc12` (configuration not stated), for which the cytotoxicity at 10 µM was -56.8%.

With `COCc1cncc2c1CCN(C(=O)c1ccoc1C)C2`, the cytotoxicity at 10 µM is -81.1%.

`CCn1ccc(NC(=O)CCn2nc(C)c3ccccc32)n1`: the cytotoxicity at 10 µM is 4.51%.

On to `O=C(NCc1ncc[nH]1)c1c(F)cccc1I`, for which the cytotoxicity at 10 µM was -6.78%.

On to `Cc1cccc(CNc2ccc(C(=O)N3CCC(CO)CC3)cc2)c1`, for which the cytotoxicity at 10 µM came to 18.9%.

For `O=C(C1CC(=O)N(c2ccccc2Br)C1)N1CCN(CC(F)(F)F)CC1` (configuration not stated), the cytotoxicity at 10 µM turned out to be 7.29%.
